Measurements reported in ChEMBL document CHEMBL5678806, “NMS-P937, an orally available, specific small-molecule polo-like kinase 1 inhibitor with antitumor activity in solid and hematologic malignancies” (Mol Cancer Ther, 2012).
Active and inactive are the calls of the source. The rule behind the calls is not given here.

Columns and labels:
[1] = molecular target: Epidermal growth factor receptor (Homo sapiens, UniProt P00533); experiment: Inhibition of EGFR1 (unknown origin) in presence of [gamma-33P]ATP
[2] = molecular target: RAC-alpha serine/threonine-protein kinase (Homo sapiens, UniProt P31749); experiment: Inhibition of AKT1 (unknown origin) in presence of [gamma-33P]ATP
NCI-H522 = experiment: Antiproliferative activity against human NCI-H522 cells assessed as inhibition of cell growth incubated for 72 hrs by cell-titer glo assay; type: functional, cell-based; conditions: NCI-H522, 72 h
Outline: (§1)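 Cells from ATCC or ECACC, kept in supplier-recommended medium with 1% penicillin-streptomycin at 37°C, 5% CO₂. Seeded at 10,000–30,000/cm² (adherent) or 100,000/mL (nonadherent) in medium with 10% fetal calf serum. Dosed after 24 h in duplicate with serial dilutions. Viable cells read by CellTiter-Glo 72 h later. IC50 from sigmoidal fit. At least two independent experiments.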

A2780 [3] = experiment: Antiproliferative activity against human A2780 cells assessed as inhibition of cell growth incubated for 72 hrs by cell-titer glo assay; type: functional, cell-based; conditions: A2780, 72 h
Outline: (§2)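 Cells seeded 10,000–30,000/cm² (adherent) or 100,000/mL (suspension) in medium with 10% fetal calf serum; after 24 h treated in duplicate with serial dilutions for 72 h. Viable cells read by CellTiter-Glo luminescence; IC50 from sigmoidal fit; at least two independent experiments.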

[4] = molecular target: Serine/threonine-protein kinase haspin (Homo sapiens, UniProt Q8TF76); experiment: Inhibition of Haspin (unknown origin) in presence of [gamma-33P]ATP
[5] = Clearance in Sprague-Dawley rat at 10 mg/kg, iv by LC-MS analysis; type: ADME, organism-based; conditions: in vivo
HT-29 [6] = experiment: Antitumor activity against human HT-29 cells xenografted in nu/nu mouse assessed as tumor growth inhibition at 60 mg/kg, po administered for 10 days; type: functional, organism-based; conditions: time 10.0 day
MDA-MB-468 = experiment: Antiproliferative activity against human MDA-MB-468 cells assessed as inhibition of cell growth incubated for 72 hrs by cell-titer glo assay; type: functional, cell-based; conditions: MDA-MB-468, 72 h
Outline: (§3)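 Cells seeded at 10,000–30,000/cm² (adherent) or 100,000/mL (nonadherent) in medium with 10% fetal calf serum; after 24 h, treated in duplicate with serial dilutions for 72 h. Viable cell number read by CellTiter-Glo luminescence; IC50 from sigmoidal fit; at least two independent experiments.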

NCI-H2228 = experiment: Antiproliferative activity against human NCI-H2228 cells assessed as inhibition of cell growth incubated for 72 hrs by cell-titer glo assay; type: functional, cell-based; conditions: NCI-H2228, 72 h; outline: as §1
[7] = Antiproliferative activity against human NPA cells assessed as inhibition of cell growth incubated for 72 hrs by cell-titer glo assay; type: functional, cell-based; outline: as §1
SK-MEL-5 = experiment: Antiproliferative activity against human SK-MEL-5 cells assessed as inhibition of cell growth incubated for 72 hrs by cell-titer glo assay; type: functional, cell-based; conditions: SK-MEL-5, 72 h
CAL-12T = experiment: Antiproliferative activity against human CAL-12T cells assessed as inhibition of cell growth incubated for 72 hrs by cell-titer glo assay; type: functional, cell-based; outline: as §2
[8] = Toxicity in nu/nu mouse xenografted with human HCT-116 cells assessed as body weight loss at 60 mg/kg, po administered for 8 days; type: organism-based; conditions: in vivo, 192 h, time 8 day
A2780 [9] = experiment: Induction of mitosis in human A2780 cells xenografted in nu/nu mouse assessed as increased Histone H3 phosphorylation on Ser10 at 60 mg/kg, po administered for 2 to 6 hrs by immunohistochemistry analysis; type: functional, organism-based; conditions: time 2-6 hrs
[10] = molecular target: Angiopoietin-1 receptor (Homo sapiens) (UniProt Q02763); experiment: Inhibition of N-terminal His6-tagged recombinant human Tie2 (771 to end residues) expressed in baculovirus infected Sf21 cells assessed as residual activity at 1 uM relative to control
[11] = Plasma concentration in nu/nu mouse xenografted with human HL-60 cells at 60 mg/kg, po administered for 10 days relative to control; type: ADME, organism-based; conditions: time 10 day
SW1417 = experiment: Antiproliferative activity against human SW1417 cells assessed as inhibition of cell growth incubated for 72 hrs by cell-titer glo assay; type: functional, cell-based; conditions: SW1417, 72 h
SU-DHL-8 = experiment: Antiproliferative activity against human SU-DHL-8 cells assessed as inhibition of cell growth incubated for 72 hrs by cell-titer glo assay; type: functional, cell-based; conditions: SU-DHL-8, 72 h
L-363 = experiment: Antiproliferative activity against human L-363 cells assessed as inhibition of cell growth incubated for 72 hrs by cell-titer glo assay; type: functional, cell-based; conditions: L-363, 72 h; outline: as §3
[12] = molecular target: Protein-tyrosine kinase 6 (Homo sapiens, UniProt Q13882); experiment: Inhibition of BRK (unknown origin) in presence of [gamma-33P]ATP
NCI-H1993 = experiment: Antiproliferative activity against human NCI-H1993 cells assessed as inhibition of cell growth incubated for 72 hrs by cell-titer glo assay; type: functional, cell-based; conditions: NCI-H1993, 72 h; outline: as §1
[13] = molecular target: Proto-oncogene tyrosine-protein kinase Src (Homo sapiens) (UniProt P12931); experiment: Inhibition of N-Terminal His6-tagged recombinant full-length human c-SRC expressed in Sf21 cells assessed as residual activity at 0.1 uM relative to control
HCC1395 = experiment: Antiproliferative activity against human HCC1395 cells assessed as inhibition of cell growth incubated for 72 hrs by cell-titer glo assay; type: functional, cell-based; conditions: HCC1395, 72 h; outline: as §3
[14] = molecular target: Homeodomain-interacting protein kinase 2 (Homo sapiens) (UniProt Q9H2X6); experiment: Inhibition of N-terminal His6-tagged recombinant human HIPK2 (165 to 564 residues) expressed in baculovirus infected Sf21 cells assessed as residual activity at 1 uM relative to control
U2OS = experiment: Effect on cell morphology in human U2OS cells expressing GFP/alpha-tubulin fusion protein assessed as aberrant number of spindle poles at 1 uM incubated for 24 hrs by laser scanning confocal microscopy analysis; type: functional, cell-based
A2780 [15] = experiment: In vivo inhibition of PLK1 in human A2780 cells xenografted in nu/nu mouse assessed as decreased TCTP phosphorylation on Ser46 at 60 mg/kg, po administered for 6 to 12 hrs by immunohistochemistry analysis; type: functional, organism-based; conditions: time lower 6.0 hrs, time upper […]
KG-1 = experiment: Antiproliferative activity against human KG-1 cells assessed as inhibition of cell growth incubated for 72 hrs by cell-titer glo assay; type: functional, cell-based; conditions: KG-1, 72 h; outline: as §3
[16] = molecular target: Testis-specific serine/threonine-protein kinase 1 (Homo sapiens) (UniProt Q9BXA7); experiment: Inhibition of 6His-tagged recombinant human full length TSSK1 expressed in baculovirus infected Sf21 cells assessed as residual activity at 1 uM relative to control
HCC 2998 = experiment: Antiproliferative activity against human HCC 2998 cells assessed as inhibition of cell growth incubated for 72 hrs by cell-titer glo assay; type: functional, cell-based; conditions: HCC 2998, 72 h; outline: as §3
A2780 [17] = experiment: In vivo inhibition of PLK1 in human A2780 cells xenografted in nu/nu mouse assessed as decreased TCTP phosphorylation on Ser46 at 60 mg/kg, po administered for 2 hrs by immunohistochemistry analysis; type: functional, organism-based
HT-29 [18] = experiment: Antiproliferative activity against human HT-29 cells assessed as inhibition of cell growth incubated for 72 hrs by cell-titer glo assay; type: functional, cell-based; conditions: HT-29, 72 h; outline: as §3

Sequence of RAC-alpha serine/threonine-protein kinase (P31749 whole entry): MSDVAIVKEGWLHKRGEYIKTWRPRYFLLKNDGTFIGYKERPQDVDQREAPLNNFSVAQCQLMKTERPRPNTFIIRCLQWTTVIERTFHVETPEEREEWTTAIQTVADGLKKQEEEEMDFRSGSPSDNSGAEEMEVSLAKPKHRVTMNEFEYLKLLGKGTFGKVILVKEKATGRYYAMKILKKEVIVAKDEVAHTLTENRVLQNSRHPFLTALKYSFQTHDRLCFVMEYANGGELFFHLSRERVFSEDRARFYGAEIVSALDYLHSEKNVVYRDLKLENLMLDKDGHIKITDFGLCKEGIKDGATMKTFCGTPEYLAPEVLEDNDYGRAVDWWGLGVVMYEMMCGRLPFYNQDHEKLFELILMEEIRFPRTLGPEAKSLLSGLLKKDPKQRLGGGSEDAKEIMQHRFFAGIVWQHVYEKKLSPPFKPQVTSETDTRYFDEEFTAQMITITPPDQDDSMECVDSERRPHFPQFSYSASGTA
Sequence of Epidermal growth factor receptor (P00533 whole entry): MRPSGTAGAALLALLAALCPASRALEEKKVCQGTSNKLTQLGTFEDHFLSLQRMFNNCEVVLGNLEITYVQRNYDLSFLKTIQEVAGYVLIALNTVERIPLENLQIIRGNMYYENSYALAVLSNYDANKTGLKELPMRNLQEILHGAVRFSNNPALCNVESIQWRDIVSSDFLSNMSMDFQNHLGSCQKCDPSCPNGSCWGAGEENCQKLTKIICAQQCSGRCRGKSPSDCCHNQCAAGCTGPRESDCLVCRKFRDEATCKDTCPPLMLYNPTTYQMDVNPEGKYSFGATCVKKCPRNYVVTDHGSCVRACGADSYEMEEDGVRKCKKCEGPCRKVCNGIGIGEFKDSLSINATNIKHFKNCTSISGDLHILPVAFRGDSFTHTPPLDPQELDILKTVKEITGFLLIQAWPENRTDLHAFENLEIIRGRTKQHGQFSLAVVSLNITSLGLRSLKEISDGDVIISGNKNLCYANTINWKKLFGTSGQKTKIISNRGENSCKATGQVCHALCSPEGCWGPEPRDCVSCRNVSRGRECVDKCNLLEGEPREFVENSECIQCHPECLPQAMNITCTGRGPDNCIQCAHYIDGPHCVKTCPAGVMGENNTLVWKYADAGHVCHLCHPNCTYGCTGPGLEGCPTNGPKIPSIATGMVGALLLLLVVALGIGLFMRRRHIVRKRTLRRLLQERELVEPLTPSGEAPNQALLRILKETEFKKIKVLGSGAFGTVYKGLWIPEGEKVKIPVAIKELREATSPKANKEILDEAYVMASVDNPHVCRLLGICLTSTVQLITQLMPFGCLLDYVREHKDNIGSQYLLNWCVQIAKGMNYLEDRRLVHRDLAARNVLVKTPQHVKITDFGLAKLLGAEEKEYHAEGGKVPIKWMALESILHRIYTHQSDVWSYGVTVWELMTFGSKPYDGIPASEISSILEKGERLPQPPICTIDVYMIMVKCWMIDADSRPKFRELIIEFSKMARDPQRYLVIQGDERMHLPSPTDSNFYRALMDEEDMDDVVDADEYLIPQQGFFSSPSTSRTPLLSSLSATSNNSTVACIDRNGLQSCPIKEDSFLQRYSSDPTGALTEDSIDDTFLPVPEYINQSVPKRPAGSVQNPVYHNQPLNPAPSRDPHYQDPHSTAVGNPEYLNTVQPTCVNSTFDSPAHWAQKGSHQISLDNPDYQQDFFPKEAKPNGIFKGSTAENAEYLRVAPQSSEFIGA
Sequence of Protein-tyrosine kinase 6 (Q13882 whole entry): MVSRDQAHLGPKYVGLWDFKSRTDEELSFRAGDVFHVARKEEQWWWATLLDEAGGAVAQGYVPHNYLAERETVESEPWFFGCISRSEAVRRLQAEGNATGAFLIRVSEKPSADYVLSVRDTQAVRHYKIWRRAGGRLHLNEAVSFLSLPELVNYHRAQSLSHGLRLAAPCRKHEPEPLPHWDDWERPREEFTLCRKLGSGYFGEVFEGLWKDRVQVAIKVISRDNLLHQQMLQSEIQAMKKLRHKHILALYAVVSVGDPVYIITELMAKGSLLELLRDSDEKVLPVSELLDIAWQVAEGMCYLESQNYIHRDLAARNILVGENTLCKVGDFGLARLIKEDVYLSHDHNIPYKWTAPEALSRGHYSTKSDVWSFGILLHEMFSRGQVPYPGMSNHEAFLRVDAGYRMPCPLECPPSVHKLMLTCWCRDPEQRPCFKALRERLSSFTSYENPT
Sequence of Testis-specific serine/threonine-protein kinase 1 (Homo sapiens) (Q9BXA7 whole entry): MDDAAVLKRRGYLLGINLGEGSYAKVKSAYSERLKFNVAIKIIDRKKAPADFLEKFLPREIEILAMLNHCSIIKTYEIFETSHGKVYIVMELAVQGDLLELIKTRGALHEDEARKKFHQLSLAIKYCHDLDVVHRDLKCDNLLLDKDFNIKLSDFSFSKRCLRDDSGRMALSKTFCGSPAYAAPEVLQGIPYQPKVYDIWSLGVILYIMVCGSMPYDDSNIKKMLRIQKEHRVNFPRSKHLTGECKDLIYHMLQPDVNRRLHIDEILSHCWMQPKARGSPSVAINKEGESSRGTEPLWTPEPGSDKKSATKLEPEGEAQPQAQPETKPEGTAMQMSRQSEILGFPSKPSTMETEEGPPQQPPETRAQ
Sequence of Serine/threonine-protein kinase haspin (Q8TF76 whole entry): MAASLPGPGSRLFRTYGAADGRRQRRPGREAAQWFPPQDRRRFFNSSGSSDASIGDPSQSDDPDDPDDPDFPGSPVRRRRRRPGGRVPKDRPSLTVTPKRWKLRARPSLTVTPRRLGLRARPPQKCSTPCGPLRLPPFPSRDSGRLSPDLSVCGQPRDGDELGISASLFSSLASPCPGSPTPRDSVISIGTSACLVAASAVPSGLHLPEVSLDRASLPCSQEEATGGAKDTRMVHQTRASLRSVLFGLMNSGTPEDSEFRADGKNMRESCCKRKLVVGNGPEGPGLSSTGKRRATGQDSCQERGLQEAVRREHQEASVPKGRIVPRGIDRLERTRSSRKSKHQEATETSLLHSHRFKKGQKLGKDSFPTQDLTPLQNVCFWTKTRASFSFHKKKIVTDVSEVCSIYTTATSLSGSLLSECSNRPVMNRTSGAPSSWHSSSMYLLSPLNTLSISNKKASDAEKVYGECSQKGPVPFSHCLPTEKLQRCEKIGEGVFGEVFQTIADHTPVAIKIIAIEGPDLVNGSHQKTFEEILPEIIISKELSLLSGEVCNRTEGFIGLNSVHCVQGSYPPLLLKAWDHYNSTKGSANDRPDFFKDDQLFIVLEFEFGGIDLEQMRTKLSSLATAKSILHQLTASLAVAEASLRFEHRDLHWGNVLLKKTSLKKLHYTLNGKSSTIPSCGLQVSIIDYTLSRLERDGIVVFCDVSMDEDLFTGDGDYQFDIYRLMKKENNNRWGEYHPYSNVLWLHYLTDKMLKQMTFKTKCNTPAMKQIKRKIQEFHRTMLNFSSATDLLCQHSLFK
Sequence of Homeodomain-interacting protein kinase 2 (Homo sapiens) (Q9H2X6 whole entry, looked up, the tested form may be a part): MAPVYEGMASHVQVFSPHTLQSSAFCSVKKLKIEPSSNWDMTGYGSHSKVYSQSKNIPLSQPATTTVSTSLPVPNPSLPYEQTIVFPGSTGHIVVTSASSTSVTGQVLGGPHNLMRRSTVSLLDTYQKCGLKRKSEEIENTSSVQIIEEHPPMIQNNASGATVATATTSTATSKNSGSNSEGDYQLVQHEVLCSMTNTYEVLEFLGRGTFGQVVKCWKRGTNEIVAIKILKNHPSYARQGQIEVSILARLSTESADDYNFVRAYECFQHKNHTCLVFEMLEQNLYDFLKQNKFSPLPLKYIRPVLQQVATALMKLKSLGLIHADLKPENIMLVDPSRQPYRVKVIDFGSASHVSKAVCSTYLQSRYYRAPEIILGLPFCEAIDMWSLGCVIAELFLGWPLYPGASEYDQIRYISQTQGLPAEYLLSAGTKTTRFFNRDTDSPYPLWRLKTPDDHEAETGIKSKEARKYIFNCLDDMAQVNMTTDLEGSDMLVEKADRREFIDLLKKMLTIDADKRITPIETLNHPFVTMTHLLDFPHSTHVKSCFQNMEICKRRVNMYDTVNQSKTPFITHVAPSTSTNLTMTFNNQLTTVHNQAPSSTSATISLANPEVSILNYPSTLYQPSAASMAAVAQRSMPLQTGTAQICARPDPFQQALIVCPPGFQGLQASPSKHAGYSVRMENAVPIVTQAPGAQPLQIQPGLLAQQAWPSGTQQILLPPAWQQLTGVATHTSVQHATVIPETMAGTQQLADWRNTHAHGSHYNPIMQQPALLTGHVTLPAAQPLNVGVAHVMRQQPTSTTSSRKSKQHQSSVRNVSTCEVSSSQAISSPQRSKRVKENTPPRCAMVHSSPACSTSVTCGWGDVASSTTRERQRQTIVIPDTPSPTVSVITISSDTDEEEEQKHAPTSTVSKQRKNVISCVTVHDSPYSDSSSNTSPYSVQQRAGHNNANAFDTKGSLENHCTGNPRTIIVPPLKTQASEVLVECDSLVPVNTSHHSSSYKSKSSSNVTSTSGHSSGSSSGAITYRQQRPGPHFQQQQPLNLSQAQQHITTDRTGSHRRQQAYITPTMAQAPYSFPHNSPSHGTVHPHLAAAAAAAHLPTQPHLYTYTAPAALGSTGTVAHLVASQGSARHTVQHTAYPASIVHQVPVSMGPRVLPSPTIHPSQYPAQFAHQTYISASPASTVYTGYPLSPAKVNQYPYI
Sequence of Proto-oncogene tyrosine-protein kinase Src (Homo sapiens) (P12931 2-536 limits assumed): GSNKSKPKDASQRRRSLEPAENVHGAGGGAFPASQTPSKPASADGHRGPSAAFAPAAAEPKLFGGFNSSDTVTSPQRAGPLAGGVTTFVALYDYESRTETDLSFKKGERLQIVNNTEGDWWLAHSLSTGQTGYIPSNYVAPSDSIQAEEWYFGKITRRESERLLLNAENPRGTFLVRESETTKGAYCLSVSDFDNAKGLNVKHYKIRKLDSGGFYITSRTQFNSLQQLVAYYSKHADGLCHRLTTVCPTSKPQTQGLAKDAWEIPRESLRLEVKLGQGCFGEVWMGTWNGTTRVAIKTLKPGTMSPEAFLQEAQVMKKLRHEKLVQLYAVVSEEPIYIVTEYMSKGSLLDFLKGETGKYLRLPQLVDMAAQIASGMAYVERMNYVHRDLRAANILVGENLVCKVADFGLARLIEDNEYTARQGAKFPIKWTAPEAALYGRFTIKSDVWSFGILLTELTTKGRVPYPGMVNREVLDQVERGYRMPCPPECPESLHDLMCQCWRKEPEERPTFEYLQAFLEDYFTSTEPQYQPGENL

`CN1CCN(c2ccc(OC(F)(F)F)c(Nc3ncc4c(n3)-c3c(c(C(N)=O)nn3CCO)CC4)c2)CC1` [ONVANSERTIB] gave an IC50 [1] of over 10000 nM, an IC50 [2] of over 10000 nM and an IC50 (NCI-H522) of 34 nM. The IC50 (A2780 [3]) was 40 nM, the IC50 [4] was over 10000 nM and the clearance [5] was 20.6 mL/min/kg. For the same compound, the TGI (HT-29 [6]) was “Active”, the IC50 (MDA-MB-468) was 83 nM and the IC50 (NCI-H2228) was 335 nM. It also gave an IC50 [7] of 72 nM, an IC50 (SK-MEL-5) of 513 nM and an IC50 (CAL-12T) of 191 nM. For the same compound, the Activity [8] was “Toxic”, the Activity (A2780 [9]) was “Active” and the Activity [10] was 114%. The concentration at 240 h [11] was 433 nM, the IC50 (SW1417) was 606 nM and the IC50 (SU-DHL-8) was 31 nM. It also gave an IC50 (L-363) of 37 nM, an IC50 [12] of over 10000 nM and an IC50 (NCI-H1993) of 287 nM. The Activity [13] was 43%, the IC50 (HCC1395) was 49 nM and the Activity [14] was 96%. For the same compound, the Activity (U2OS) was “Active”, the inhibition (A2780 [15]) was “Active” and the IC50 (KG-1) was 58 nM. For the same compound, the Activity [16] was 20%, the IC50 (HCC 2998) was 132 nM and the inhibition (A2780 [17]) was “Active”. It also gave an IC50 (HT-29 [18]) of 39 nM.
